Results on seven compounds are retold here after ChEMBL document CHEMBL1141111, “Synthesis and biological evaluation of spin-labeled alkylphospholipid analogs” (J Med Chem, 2005).

The species entered for experiment [1] is Homo sapiens. Put plainly: Hemolytic effect (30 uM) on human erythrocytes upon incubation with liposomes for 30 min in pH 7.5. It is filed as functional. An outline of the steps:
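Washed erythrocytes from a healthy donor's EDTA blood, stored at 4 °C and used within 48 h. About 8.59 × 10^7 cells in 1 mL PBS (pH 7.5) with 5.5 mM glucose solution. Extruded LUVET (SL-APL/cholesterol/dicetyl phosphate 10:10:2), 30 nmol lipid, shaken 30 min at room temperature. Supernatant read with Drabkin's reagent at 540 nm, as % of Triton X-100 lysis, in triplicate.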

The species entered for experiment [2] is Homo sapiens. Nature of the experiment: (§1) Hemolytic effect (100 uM) on human erythrocytes. It is filed as functional. An outline of the steps: (§2)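 Blood from a healthy donor was collected in EDTA, the plasma removed, and the cells washed in PBS. Each 1 mL sample held 8.59 × 10^7 erythrocytes in PBS (pH 7.5) with 100 µL of 5.5 mM glucose, plus free lipid (30 nmol) or liposomes (30 or 100 nmol). Samples were shaken 30 min at room temperature and spun at 840g. The supernatant was read with Drabkin's reagent at 540 nm. Results are % of Triton X-100 total lysis, in triplicate.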

The species named for experiment [3] is Homo sapiens. Nature of the experiment: (§3) Hemolytic effect (30 uM) on human erythrocytes upon incubation with lipid for 30 min in pH 7.5. It is filed as functional. An outline of the steps: as §2
For experiment [4], the system named is MCF7. Put plainly: Inhibitory concentration against MCF-7 cells gwoth. It is filed as functional, cell-based, Homo sapiens. The method in brief:
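MCF7 cells were grown in RPMI-1640 with L-glutamine and 10% heat-inactivated FCS, then seeded at 2 × 10^4 per well the day before treatment. Free or liposomal compound (APL/Ch/DCP 10:10:2, 200 nm extruded LUVs) was serially diluted 200–6.25 µM and applied for 24 h in triplicate. MTT (0.5 mg/mL) was added for 4 h, and formazan was dissolved in DMSO and read at 540 nm. IC50 comes from growth-inhibition curves versus untreated cells, mean ± SD of ≥3 independent experiments.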

The nature of experiment [5]: as §1. Type of experiment: functional. An outline of the steps:
as §2

The nature of experiment [6]: as §3. Type of experiment: functional. An outline of the steps:
as §2

For `CCCCCCCCCCCC1(CCCCCCOP(=O)([O-])OC2CC[N+](C)(C)CC2)OCC(C)(C)N1[O]` (stereo not drawn), the Hemolysis in experiment [1] worked out at 4.4%; in experiment [2] it was 6.7%; in experiment [3] it was 95.2%.

As to `CCCCC1(CCCCCCCCCCCCCOP(=O)([O-])OC2CC[N+](C)(C)CC2)OCC(C)(C)N1[O]` (stereo not drawn), the Hemolysis in experiment [1] is 3.2%; in experiment [5], 5.3%; in experiment [6], 16.1%. Further, the midpoint of inhibition in experiment [4] (mcf7), the IC50, lay at 56.4 µM.

For the compound `CCCCCCCCCCCCCCCCCCOP(=O)([O-])OC1CC[N+](C)(C)CC1` [PERIFOSINE], the Hemolysis in experiment [1] stood at 3.2%; in experiment [5], 93.5%; in experiment [6], 98.1%. Further, in experiment [4] (Homo sapiens, MCF7), the IC50 (usually the concentration that gives 50% inhibition) amounted to 75.8 µM.

Take `CCCCCCC1(CCCCCCCCCCCOP(=O)([O-])OC2CC[N+](C)(C)CC2)OCC(C)(C)N1[O]` (stereo not drawn): the Hemolysis in experiment [1] is 4.1%; in experiment [2] it was 5.7%; in experiment [3], 18.3%.

As to `CCCCCCCCC1(CCCCCCCCCOP(=O)([O-])OC2CC[N+](C)(C)CC2)OCC(C)(C)N1[O]` (stereo not drawn), the results for the Hemolysis in experiment [1], in experiment [2] and in experiment [3] were 3.7%, 5.9% and 34.6%, respectively.

For the compound `CCCCCCC1(CCCCCCCCCCCOP(=O)([O-])OCC[N+](C)(C)C)OCC(C)(C)N1[O]` (stereo not drawn), the Hemolysis worked out at 4.9% in experiment [1], 20.3% in experiment [2] and 98.3% in experiment [3].

Take `CCCCCCCCCCCCCC1(CCCCOP(=O)([O-])OC2CC[N+](C)(C)CC2)OCC(C)(C)N1[O]` (stereo not drawn): the Hemolysis in experiment [1] amounted to 6.6%; in experiment [2] it was 17.9%; in experiment [3], 99%.
